Assay results: ChEMBL document CHEMBL3868583, “6-Aryl substituted 4-(4-cyanomethyl) phenylamino quinazolines as a new class of isoform-selective PI3K-alpha inhibitors” (Eur J Med Chem, 2016)
Values after ≈ are worked out from the molar mass of the structure shown.

Experiments:
[1] = Anticancer activity against Swiss mouse EAC cells implanted in Swiss mouse assessed as tumor growth inhibition at 20 mg/kg, ip administered for 1 to 9 days measured on day 12 relative to control; format: functional; conditions: Ehrlich, read-out: TGI
Procedure, shortened: (§1)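 1×10^7 EAC cells injected intraperitoneally into Swiss mice on day 0. Mice randomized next day: treated groups n=7, saline control n=10 (0.2 ml i.p.). Dosing i.p. days 1–9. Sacrifice on day 12; ascitic fluid collected from the peritoneal cavity. % tumor growth inhibition from total tumor cell count versus control. Body weight and mortality tracked.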

[2] = system: Mus musculus; test: Toxicity in Swiss mouse implanted with Swiss mouse EAT cells assessed as mortality at 22 mg/kg, ip administered for 1 to 9 days measured on day 9 and 13; format: organism-based; conditions: in vivo
Procedure, shortened: (§2)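 EAC cells harvested from 8–10-day ascitic Swiss mice; 1×10^7 cells injected intramuscularly into right thigh of Swiss male mice on day 0. Randomized next day: treated n=7, saline control n=10 (0.2 ml i.p.). Dosing i.p. days 1–9. […] Body weight and mortality tracked.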

[3] = system: Mus musculus; test: Toxicity in Swiss mouse implanted with Swiss mouse EAC cells assessed as mortality at 20 mg/kg, ip administered for 1 to 9 days measured on day 12; format: organism-based, Ehrlich; conditions: in vivo; procedure, shortened: as §1
[4] = system: Mus musculus; test: Toxicity in Swiss mouse implanted with Swiss mouse EAC cells assessed as body weight at 20 mg/kg, ip administered for 1 to 9 days measured on day 5 (reference value: 26.2 g); format: organism-based, Ehrlich; conditions: in vivo; procedure, shortened: as §1
[5] = system: Mus musculus; test: Toxicity in Swiss mouse implanted with Swiss mouse EAC cells assessed as body weight at 20 mg/kg, ip administered for 1 to 9 days measured on day 1 (reference value: 22.8 g); format: organism-based, Ehrlich; conditions: in vivo; procedure, shortened: as §1
[6] = system: Mus musculus; test: Toxicity in Swiss mouse implanted with Swiss mouse EAT cells assessed as body weight at 22 mg/kg, ip administered for 1 to 9 days measured on day 1 (reference value: 21.6 g); format: organism-based; conditions: in vivo; procedure, shortened: as §2
[7] = system: Mus musculus; test: Toxicity in Swiss mouse implanted with Swiss mouse EAT cells assessed as body weight at 22 mg/kg, ip administered for 1 to 9 days measured on day 13 (reference value: 24.1 g); format: organism-based; conditions: in vivo; procedure, shortened: as §2
[8] = system: Mus musculus; test: Toxicity in Swiss mouse implanted with Swiss mouse EAC cells assessed as body weight at 20 mg/kg, ip administered for 1 to 9 days measured on day 9 (reference value: 27.7 g); format: organism-based, Ehrlich; conditions: in vivo; procedure, shortened: as §1
[9] = Anticancer activity against Swiss mouse EAT cells implanted in Swiss mouse assessed as tumor growth inhibition at 22 mg/kg, ip administered for 1 to 9 days measured on day 13 relative to control; format: functional; conditions: read-out: TGI
[10] = system: Mus musculus; test: Toxicity in Swiss mouse implanted with Swiss mouse EAT cells assessed as body weight at 22 mg/kg, ip administered for 1 to 9 days measured on day 5 (reference value: 22.6 g); format: organism-based; conditions: in vivo; procedure, shortened: as §2
[11] = system: Mus musculus; test: Toxicity in Swiss mouse implanted with Swiss mouse EAT cells assessed as body weight at 22 mg/kg, ip administered for 1 to 9 days measured on day 9 (reference value: 22.8 g); format: organism-based; conditions: in vivo; procedure, shortened: as §2
[12] = system: Mus musculus; test: Toxicity in Swiss mouse implanted with Swiss mouse EAC cells assessed as body weight at 20 mg/kg, ip administered for 1 to 9 days measured on day 12 (reference value: 28.4 g); format: organism-based, Ehrlich; conditions: in vivo; procedure, shortened: as §1
[13] = Cytotoxicity against human A375 cells assessed as cell growth inhibition after 48 hrs by MTT assay; format: functional; conditions: A-375, 48 h
Procedure, shortened: (§3)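 MTT assay: 3 × 10^3 cells/well seeded, compounds added after 24 h at final […], 48 h exposure. MTT (2.5 mg/mL in PBS) added, formazan dissolved in DMSO, absorbance 570 nm. Viability as % of untreated; three independent experiments, mean ± SD.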

[14] = molecular target: T1, Phosphatidylinositol 4,5-bisphosphate 3-kinase catalytic subunit alpha isoform (Homo sapiens, UniProt P42336); test: Inhibition of PI3Kalpha (unknown origin) using diC8 PIP2 as substrate at 0.5 uM after 80 mins by ADP-glo assay
T1 sequence (P42336 whole entry, canonical isoform): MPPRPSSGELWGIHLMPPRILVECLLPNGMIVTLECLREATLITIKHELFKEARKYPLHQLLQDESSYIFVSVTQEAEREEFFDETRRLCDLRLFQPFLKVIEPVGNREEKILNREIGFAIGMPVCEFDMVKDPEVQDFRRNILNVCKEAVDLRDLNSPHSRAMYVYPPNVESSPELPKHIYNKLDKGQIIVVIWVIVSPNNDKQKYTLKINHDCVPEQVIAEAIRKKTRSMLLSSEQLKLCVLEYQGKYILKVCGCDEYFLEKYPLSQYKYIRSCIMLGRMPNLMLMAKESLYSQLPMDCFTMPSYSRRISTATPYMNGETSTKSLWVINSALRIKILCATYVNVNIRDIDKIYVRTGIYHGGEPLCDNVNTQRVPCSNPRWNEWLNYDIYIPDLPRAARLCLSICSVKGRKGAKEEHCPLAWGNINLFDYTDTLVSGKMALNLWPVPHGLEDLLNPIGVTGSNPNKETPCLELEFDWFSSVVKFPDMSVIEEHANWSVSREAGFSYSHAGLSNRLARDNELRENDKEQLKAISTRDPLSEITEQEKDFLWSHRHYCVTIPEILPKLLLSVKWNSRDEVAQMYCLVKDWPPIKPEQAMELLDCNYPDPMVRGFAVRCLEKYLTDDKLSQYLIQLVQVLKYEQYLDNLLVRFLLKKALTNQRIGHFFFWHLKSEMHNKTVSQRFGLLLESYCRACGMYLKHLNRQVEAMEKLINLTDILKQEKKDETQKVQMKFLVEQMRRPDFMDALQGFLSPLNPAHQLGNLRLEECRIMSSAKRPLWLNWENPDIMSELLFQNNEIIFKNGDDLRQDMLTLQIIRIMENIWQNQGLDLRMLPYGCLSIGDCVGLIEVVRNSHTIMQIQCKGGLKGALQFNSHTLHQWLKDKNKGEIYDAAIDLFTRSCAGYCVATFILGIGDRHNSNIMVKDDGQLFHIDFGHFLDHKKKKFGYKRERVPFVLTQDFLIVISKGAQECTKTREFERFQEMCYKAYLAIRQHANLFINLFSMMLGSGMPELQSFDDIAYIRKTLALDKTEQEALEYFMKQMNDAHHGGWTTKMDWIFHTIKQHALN

[15] = Cytotoxicity against human MCF7 cells assessed as cell growth inhibition after 48 hrs by MTT assay; format: functional; conditions: MCF7, 48 h; procedure, shortened: as §3
[16] = Cytotoxicity against human PANC1 cells assessed as cell growth inhibition after 48 hrs by MTT assay; format: functional; conditions: PANC-1, 48 h; procedure, shortened: as §3
[17] = molecular target: T2, Phosphatidylinositol 4,5-bisphosphate 3-kinase catalytic subunit gamma isoform (Homo sapiens, UniProt P48736); test: Inhibition of PI3Kgamma (unknown origin) using diC8 PIP2 as substrate after 75 mins by ADP-glo assay
T2 sequence (P48736 whole entry, canonical isoform): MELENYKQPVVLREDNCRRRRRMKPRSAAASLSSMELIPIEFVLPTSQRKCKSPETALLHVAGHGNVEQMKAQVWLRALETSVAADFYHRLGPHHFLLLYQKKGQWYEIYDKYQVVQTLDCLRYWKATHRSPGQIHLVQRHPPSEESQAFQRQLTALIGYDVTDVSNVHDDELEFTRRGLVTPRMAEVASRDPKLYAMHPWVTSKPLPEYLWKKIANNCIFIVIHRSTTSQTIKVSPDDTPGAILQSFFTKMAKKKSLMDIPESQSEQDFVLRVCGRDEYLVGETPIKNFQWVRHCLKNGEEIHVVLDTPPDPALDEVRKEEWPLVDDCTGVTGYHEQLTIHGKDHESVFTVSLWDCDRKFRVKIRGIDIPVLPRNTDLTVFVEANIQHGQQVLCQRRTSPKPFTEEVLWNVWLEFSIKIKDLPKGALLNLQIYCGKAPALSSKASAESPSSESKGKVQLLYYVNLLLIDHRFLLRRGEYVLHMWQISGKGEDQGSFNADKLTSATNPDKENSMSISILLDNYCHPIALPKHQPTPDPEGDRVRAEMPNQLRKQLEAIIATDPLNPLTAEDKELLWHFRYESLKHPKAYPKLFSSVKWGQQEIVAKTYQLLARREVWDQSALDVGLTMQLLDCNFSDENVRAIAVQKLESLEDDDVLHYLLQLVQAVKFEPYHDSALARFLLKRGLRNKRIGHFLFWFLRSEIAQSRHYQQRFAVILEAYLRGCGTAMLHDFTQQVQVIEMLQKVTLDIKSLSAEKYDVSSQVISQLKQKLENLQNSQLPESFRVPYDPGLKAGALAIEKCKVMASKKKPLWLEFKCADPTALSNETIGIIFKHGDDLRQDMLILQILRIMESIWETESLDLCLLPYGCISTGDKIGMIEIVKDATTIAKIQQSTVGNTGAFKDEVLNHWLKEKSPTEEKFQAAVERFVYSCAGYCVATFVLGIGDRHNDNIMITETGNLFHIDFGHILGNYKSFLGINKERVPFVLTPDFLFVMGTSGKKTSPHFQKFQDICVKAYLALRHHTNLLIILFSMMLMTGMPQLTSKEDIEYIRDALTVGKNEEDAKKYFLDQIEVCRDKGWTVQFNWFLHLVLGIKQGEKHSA

[18] = Cytotoxicity against human HL60 cells assessed as cell growth inhibition after 48 hrs by MTT assay; format: functional; conditions: HL-60, 48 h; procedure, shortened: as §3
[19] = organism: Homo sapiens; test: Selectivity ratio of IC50 for PI3Kgamma (unknown origin) to IC50 for PI3Kalpha (unknown origin)
[20] = Cytotoxicity against human PC3 cells assessed as cell growth inhibition after 48 hrs by MTT assay; format: functional; conditions: PC-3, 48 h; procedure, shortened: as §3
[21] = organism: Homo sapiens; test: Selectivity ratio of IC50 for PI3Kbeta (unknown origin) to IC50 for PI3Kalpha (unknown origin)
[22] = molecular target: T3, Phosphatidylinositol 4,5-bisphosphate 3-kinase catalytic subunit delta isoform (Homo sapiens, UniProt O00329); test: Inhibition of PI3Kdelta (unknown origin) using diC8 PIP2 as substrate after 120 mins by ADP-glo assay
T3 sequence (O00329 whole entry): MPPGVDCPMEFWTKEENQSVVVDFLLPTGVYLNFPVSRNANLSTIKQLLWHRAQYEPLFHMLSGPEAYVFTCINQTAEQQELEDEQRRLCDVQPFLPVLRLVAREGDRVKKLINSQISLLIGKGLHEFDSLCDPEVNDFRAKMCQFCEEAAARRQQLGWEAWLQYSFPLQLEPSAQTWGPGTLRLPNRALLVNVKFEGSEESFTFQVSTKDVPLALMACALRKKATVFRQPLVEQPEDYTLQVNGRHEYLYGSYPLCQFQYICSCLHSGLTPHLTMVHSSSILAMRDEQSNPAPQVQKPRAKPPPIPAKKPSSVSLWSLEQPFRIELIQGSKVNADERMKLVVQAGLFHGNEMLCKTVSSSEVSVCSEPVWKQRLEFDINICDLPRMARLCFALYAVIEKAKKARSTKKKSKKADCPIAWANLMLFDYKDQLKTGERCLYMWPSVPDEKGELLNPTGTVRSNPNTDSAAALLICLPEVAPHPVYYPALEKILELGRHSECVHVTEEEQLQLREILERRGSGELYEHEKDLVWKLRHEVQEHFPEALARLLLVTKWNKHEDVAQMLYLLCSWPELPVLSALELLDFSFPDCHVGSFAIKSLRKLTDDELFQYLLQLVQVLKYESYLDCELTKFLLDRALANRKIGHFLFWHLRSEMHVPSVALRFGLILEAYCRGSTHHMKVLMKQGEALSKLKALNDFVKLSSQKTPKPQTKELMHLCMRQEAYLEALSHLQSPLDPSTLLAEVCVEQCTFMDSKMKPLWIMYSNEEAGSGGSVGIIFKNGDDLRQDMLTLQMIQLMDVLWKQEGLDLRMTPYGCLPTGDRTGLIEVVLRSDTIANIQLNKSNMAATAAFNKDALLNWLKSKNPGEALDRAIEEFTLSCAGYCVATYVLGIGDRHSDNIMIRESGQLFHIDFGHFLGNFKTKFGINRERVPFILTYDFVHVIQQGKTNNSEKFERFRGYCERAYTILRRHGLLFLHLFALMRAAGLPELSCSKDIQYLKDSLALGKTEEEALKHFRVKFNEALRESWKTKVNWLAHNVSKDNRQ
Procedure, shortened: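 Delta isoform reacted 120 min in glycine-NaOH pH 8.5 buffer (50 mM KCl, 2.5 mM MgCl2, 1 mM DTT, 0.05% CHAPS) with 0.01 mM ATP and 0.05 mM diC8 PIP2; ADP formed detected by ADP-Glo (40 min) plus detection buffer (40 min) luminescence. Dundee profiling centre.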

[23] = molecular target: T1, Phosphatidylinositol 4,5-bisphosphate 3-kinase catalytic subunit alpha isoform; test: Inhibition of PI3Kalpha (unknown origin) using diC8 PIP2 as substrate after 80 mins by ADP-glo assay
[24] = organism: Homo sapiens; test: Selectivity ratio of IC50 for PI3Kdelta (unknown origin) to IC50 for PI3Kalpha (unknown origin)
[25] = molecular target: T4, Phosphatidylinositol 4,5-bisphosphate 3-kinase catalytic subunit beta isoform (Homo sapiens, UniProt P42338); test: Inhibition of PI3Kbeta (unknown origin) using diC8 PIP2 as substrate after 60 mins by ADP-glo assay
T4 sequence (P42338 whole entry, canonical isoform): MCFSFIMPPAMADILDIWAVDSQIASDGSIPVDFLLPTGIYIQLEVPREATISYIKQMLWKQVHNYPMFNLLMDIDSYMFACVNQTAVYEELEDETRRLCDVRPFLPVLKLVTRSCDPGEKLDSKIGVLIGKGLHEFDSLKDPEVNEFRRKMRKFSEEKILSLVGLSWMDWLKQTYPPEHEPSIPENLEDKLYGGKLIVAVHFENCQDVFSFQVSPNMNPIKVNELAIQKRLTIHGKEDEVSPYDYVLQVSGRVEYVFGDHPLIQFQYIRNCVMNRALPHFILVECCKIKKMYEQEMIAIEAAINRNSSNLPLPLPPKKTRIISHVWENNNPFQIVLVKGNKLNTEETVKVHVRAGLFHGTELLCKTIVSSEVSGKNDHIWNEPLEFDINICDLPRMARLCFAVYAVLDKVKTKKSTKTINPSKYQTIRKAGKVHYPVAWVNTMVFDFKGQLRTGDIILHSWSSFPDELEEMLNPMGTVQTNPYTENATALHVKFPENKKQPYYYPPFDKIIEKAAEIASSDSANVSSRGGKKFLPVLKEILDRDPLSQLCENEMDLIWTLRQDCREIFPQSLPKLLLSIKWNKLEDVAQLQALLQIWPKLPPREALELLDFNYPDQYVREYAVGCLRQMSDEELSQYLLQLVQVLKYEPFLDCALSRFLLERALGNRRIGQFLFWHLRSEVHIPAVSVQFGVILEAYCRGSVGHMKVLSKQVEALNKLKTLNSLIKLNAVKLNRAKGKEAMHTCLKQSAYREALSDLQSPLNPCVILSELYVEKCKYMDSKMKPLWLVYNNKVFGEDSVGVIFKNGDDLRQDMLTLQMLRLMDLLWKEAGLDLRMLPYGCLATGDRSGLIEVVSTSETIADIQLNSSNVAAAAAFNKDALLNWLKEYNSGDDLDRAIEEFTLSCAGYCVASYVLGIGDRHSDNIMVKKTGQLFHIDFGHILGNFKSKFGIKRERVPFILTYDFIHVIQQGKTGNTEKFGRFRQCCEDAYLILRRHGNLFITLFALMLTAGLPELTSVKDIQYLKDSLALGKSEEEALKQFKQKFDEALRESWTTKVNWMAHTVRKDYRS

[26] = molecular target: T2, Phosphatidylinositol 4,5-bisphosphate 3-kinase catalytic subunit gamma isoform
[27] = molecular target: T1, Phosphatidylinositol 4,5-bisphosphate 3-kinase catalytic subunit alpha isoform; test: Inhibition of PI3Kalpha (unknown origin)
Procedure, shortened: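 Run by a kinase profiling service. Reaction 80 min. ADP-Glo reagent added for 40 min, then kinase detection buffer for 40 min. Luminescence read.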

[28] = molecular target: T4, Phosphatidylinositol 4,5-bisphosphate 3-kinase catalytic subunit beta isoform; test: Inhibition of PI3Kbeta (unknown origin)
[29] = molecular target: T3, Phosphatidylinositol 4,5-bisphosphate 3-kinase catalytic subunit delta isoform; test: Inhibition of PI3Kdelta (unknown origin)
Procedure, shortened: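 Substrate was 0.05 mM diC8 PIP2 with 0.01 mM ATP, and the kinase reaction ran 120 min. ADP produced was read by ADP-Glo luminescence: 40 min with ADP-Glo reagent, then 40 min with detection buffer.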

[30] = Thermodynamic equilibrium solubility of compound in PBS up to 300 ug after 4 hrs by UV absorbance method; format: physicochemical; conditions: read-out: Therm_solubility
Procedure, shortened: (§4)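 Methanol stock evaporated in wells to give 1–300 µg solid; 200 µl medium (water, PBS, SGF or SIF) added, shaken 300 rpm 4 h at 25 ± 1 °C, equilibrated overnight, centrifuged; supernatant UV absorbance at λmax; saturation point from concentration–absorbance curve; triplicate.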

[31] = Thermodynamic equilibrium solubility of compound in water up to 300 ug after 4 hrs by UV absorbance method; format: physicochemical; conditions: read-out: Therm_solubility; procedure, shortened: as §4
[32] = Thermodynamic equilibrium solubility of compound in simulated intestinal fluid up to 300 ug after 4 hrs by UV absorbance method; format: ADME; conditions: read-out: Therm_solubility; procedure, shortened: as §4
[33] = Thermodynamic equilibrium solubility of compound in simulated gastric fluid up to 300 ug after 4 hrs by UV absorbance method; format: ADME; conditions: read-out: Therm_solubility; procedure, shortened: as §4

## O=c1[nH]cc(F)c(=O)[nH]1 [FLUOROURACIL]
[1]
  inhibition in vivo at 20 mg/kg: 96.9%
[2]
  Activity: Non-Toxic
[3]
  Activity: Non-Toxic
[4]
  Activity: 22 g
[5]
  Activity: 21.42 g
[6]
  Activity: 20.14 g
[7]
  Activity: 22.14 g
[8]
  Activity: 21.28 g
[9]
  inhibition in vivo at 22 mg/kg: 50%
[10]
  Activity: 20.85 g
[11]
  Activity: 21 g
[12]
  Activity: 20.42 g

## N#CCc1ccc(Nc2ncnc3ccc(-c4ccccc4)cc23)cc1
[13]
  GI50: 38 µM
[14]
  inhibition: 36.8%
[15]
  GI50: 14 µM
[16]
  GI50: 38 µM
[17]
  IC50: 6.95 µM
[18]
  GI50: 23 µM
[19]
  Ratio IC50: 14.6
[20]
  GI50: 26 µM
[21]
  Ratio IC50: > 21
[22]
  IC50: > 10 µM
[23]
  IC50: 0.475 µM
[24]
  Ratio IC50: > 21
[25]
  IC50: > 10 µM

## COc1cc2ncnc(Nc3ccc(CC#N)cc3)c2cc1OC
[13]
  GI50: 19 µM
[15]
  GI50: 40 µM
[16]
  GI50: 55 µM
[17]
  IC50: 40 µM
[18]
  GI50: 47 µM
[20]
  GI50: 34 µM
[22]
  IC50: 55 µM
[23]
  IC50: 47 µM
[25]
  IC50: 19 µM

## Nc1nc2cc(-c3ccc4ncc(C(=O)N5CCOCC5)n4c3)ccc2o1 [SERABELISIB]
[26]
  IC50: 1.9 µM
[27]
  IC50: 0.015 µM
[28]
  IC50: 4.5 µM
[29]
  IC50: 13.9 µM

## N#CCc1ccc(Nc2ncnc3ccc(-c4cccc(O)c4)cc23)cc1
[13]
  GI50: 28 µM
[14]
  inhibition: 69.9%
[30]
  solubility thermodynamic at 4 h: 5 µg/mL (≈ 14.2 µM)
[31]
  solubility thermodynamic at 4 h: 5 µg/mL (≈ 14.2 µM)
[15]
  GI50: 15 µM
[16]
  GI50: 36 µM
[18]
  GI50: 24 µM
[19]
  Ratio IC50: 16
[32]
  solubility thermodynamic at 4 h: 5 µg/mL (≈ 14.2 µM)
[20]
  GI50: 37 µM
[21]
  Ratio IC50: 5.8
[24]
  Ratio IC50: 2.3
[33]
  solubility thermodynamic at 4 h: 125 µg/mL (≈ 355 µM)
